# High-throughput results from PubChem.
# M18AAP inhibitor: PfM18AAP inhibitors, malaria aminopeptidase, primary screen, biochemical, QFRET, recombinant enzyme | M18 aspartyl aminopeptidase (Plasmodium falciparum 3D7) | inhibition, % at 7.35 µM | hit rate 1.2% among 290,000 | H-Glu-NHMec fluorogenic cleavage | AID 1822, 2009;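 active = inhibition above the campaign mean inhibition over all tested compounds plus 3 SD, cut at about 28% in these data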;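 note: 0% = plate median of test compound wells and 100% = 2 mM ZnCl2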
# ALR H2O2 inh: inhibitors of human ALR sulfhydryl oxidase, primary screen, biochemical, H2O2 detection, HRP-luminol luminescence, single point | purified ALR, DTT oxidation | hit rate 3.8% among 290,000 | inhibition, % (test concentration not listed);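 active = mean replicate inhibition above about 79%, with every replicate also reaching it, limit read from the data; inconclusive = only one of the two criteria met; inactive = mean below limit and not every replicate reaching it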
# Target sequence (P55789 whole entry, looked up): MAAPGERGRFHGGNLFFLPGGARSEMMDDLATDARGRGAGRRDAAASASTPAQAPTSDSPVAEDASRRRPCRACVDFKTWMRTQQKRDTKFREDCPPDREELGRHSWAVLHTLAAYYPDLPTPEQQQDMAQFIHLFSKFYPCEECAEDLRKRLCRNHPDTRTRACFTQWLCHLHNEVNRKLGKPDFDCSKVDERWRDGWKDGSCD
# UCH37 DUB inh: inhibitors of human UCH37 deubiquitinase, primary screen, biochemical, Ub-AMC cleavage, fluorescence; Ubiquitin carboxyl-terminal hydrolase isozyme L5 (Homo sapiens), Q9Y5K5; purified proteasome/UCH37; inhibition, % (concentration not given with the values); hit rate 0.33% among 330,000;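 active = mean inhibition over replicate wells above about 20%, limit read from the data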;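 note: 0% = compound-free wells with enzyme and 100% = wells lacking proteasome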
# Target sequence (Q9Y5K5 whole entry, looked up): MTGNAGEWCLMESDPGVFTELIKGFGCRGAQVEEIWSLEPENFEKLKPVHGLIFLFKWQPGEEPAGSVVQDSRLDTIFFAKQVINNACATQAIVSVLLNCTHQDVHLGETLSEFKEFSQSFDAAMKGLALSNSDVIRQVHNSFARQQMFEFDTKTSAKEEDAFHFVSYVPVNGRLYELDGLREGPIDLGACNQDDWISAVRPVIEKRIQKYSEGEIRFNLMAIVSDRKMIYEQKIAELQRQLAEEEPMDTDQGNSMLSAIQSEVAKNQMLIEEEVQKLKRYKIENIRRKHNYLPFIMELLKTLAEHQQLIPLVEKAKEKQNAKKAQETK
#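 system = Proteasome-associated human UCH37 deubiquitinase | amount = 0.15 nM proteasome as dispensed | medium = pH 7.4 Tris-HCl (50 mM) with ovalbumin, ATP-MgCl2, DTT | incubation = 30 min preincubation with enzyme, 25 min cleavage at room temperature | detection = AMC fluorescence 355/460 nm | read-out basis = percent inhibition | controls = no-proteasome and no-compound wells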
# HDAC3 inh: HDAC3 deacetylase inhibitors, primary screen, biochemical, fluorescence, cell-free homogeneous | recombinant HDAC3, fluorogenic peptide/trypsin coupled | Histone deacetylase 3 (Homo sapiens), O15379 | AID 2718, 2010 | inhibition, % at 8.3 µM | hit rate 0.15% among 320,000; in the data active = inhibition above about 26%, passing the limit was not always enough; inconclusive = no clear call, values can overlap the other calls
# FAS-TE inh: FAS thioesterase domain inhibitors, primary screen, biochemical, fluorescence intensity, uHTS | inhibition, % at 15 µM | hit rate 0.67% among 360,000 | recombinant FAS-TE, OMFH fluorogenic substrate, fluorescence endpoint;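 active = compounds whose normalised, plate-corrected inhibition of enzyme fluorescence in the single-dose primary screen is 50% or more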;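 note: 0% = DMSO with enzyme and 100% = substrate without enzyme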
# Rtt109 Vps75: inhibitors of C. albicans Rtt109/Vps75 HAT, primary screen, biochemical, ThioGlo CoA-SH fluorescence, plate reader | Histone acetyltransferase RTT109 (Candida albicans (strain SC5314 / ATCC MYA-2876)), … | purified Rtt109/Vps75, 4 h | inhibition, % at 34.9 µM | hit rate 0.16% among 330,000;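 active = inhibition of at least 50% in every replicate; inconclusive = best replicate reaches 50% inhibition but some replicates fall short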
# Active calls of the source: *; ? = inconclusive; / = no result given. Hits are enriched below; roughly 4.6% of the tested compounds scored in any of these assays.
SMILES,M18AAP inhibitor,ALR H2O2 inh,UCH37 DUB inh,HDAC3 inh,FAS-TE inh,Rtt109 Vps75
Cn1c(=O)[nH]c(=O)c2c1nc(Br)n2CC=NNC(N)=S,/,/,2,/,/,/
Cc1ccccc1S(=O)(=O)NC1OC(=O)C(Cl)=C1Cl (centres undefined),14,14,/,-4,-3,0
Cc1ccc(-n2c(SCC(=O)Nc3cc(C)on3)nc3c(c2=O)SC(C)C3)cc1 (centres undefined),-6,91*,2,/,-1,-10
COc1cccc(-c2nnc(SCC(=O)N3CCCc4ccccc43)o2)c1,0,87*,2,2,10,2
CCCc1ccc(OCc2ccc(C(=O)NN=Cc3cccnc3)o2)cc1,/,/,-15,/,/,/
O=C(CSc1n[nH]c(=O)[nH]c1=O)Nc1ccc(SC(F)F)cc1,/,99*,1,3,3,0
COc1ccc(NC(=O)CSc2nnc(-c3ccccc3)n2N)cc1,-7,-9,1,-3,-14,59*
CCCCNC(=O)c1onc(CSc2cccc3ccccc23)c1C(=O)O,2,98*,-1,6,-3,4
Fc1cccc2sc(Nc3nc4c(F)cccc4s3)nc12,-4,-6,/,-19,4,0
CC(=NNC(=O)c1ccc2c(c1)OCO2)c1ccc(NC(=O)CCCC(=O)O)cc1,/,/,4,/,/,/
COc1ccc(C=Nn2c(C)nc3sc(C)c(C)c3c2=O)cc1OC,/,/,4,/,/,/
O=C(CSc1nnc2ccccn12)NNC(=O)c1ccc(Cl)cc1,6,2,/,1,-4,-10
Cc1nnsc1C(=O)NN=Cc1cccc(C(F)(F)F)c1,/,/,5,/,/,/
Cc1cccc(-n2c(CCn3nc(C)c([N+](=O)[O-])c3C)n[nH]c2=S)c1,18,92*,4,12,-2,3
O=C(N/N=C/c1ccc(O)cc1)c1cc(C2CC2)[nH]n1,8,99*,/,16,-2,5
CC1CCc2nn(CC(=O)Nc3ccc(F)cc3F)cc2C1 (centres undefined),-2,-1,1,-1,1,14
COc1ccc(C=NN2CCOCC2)cc1O,/,/,1,/,/,/
CCc1c(C)sc(NC(=O)c2cc(C)on2)c1C#N,12,85*,3,-1,-6,0
c1ccc2sc(N3CCOCC3)nc2c1,0,-2,-1,-5,-10,-3
c1ccc(-n2cnc3cc(NCc4ccncc4)ccc32)cc1,3,99*,3,2,-9,1
Cn1c(=O)c2c(nc(N/N=C/c3cccs3)n2Cc2ccccc2)n(C)c1=O,0,96*,/,?,6,-6
Cc1cccc([C@@H]2[C@@H]3C(=O)N(Cc4ccccc4)C(=O)[C@@H]3[C@]3(Cc4ccccc4)C(=O)N(c4cccc(Cl)c4)C(=O)N23)c1,/,1,4,16,82*,-1
COCCCOc1ccnc(CS(=O)c2nc3ccccc3[nH]2)c1C (centres undefined),31*,-48,-3,-2,/,-10
CCOC(=O)c1c(-c2ccc(C)cc2)csc1NC(=O)CCN1CC(C)OC(C)C1 (centres undefined),-9,97*,6,3,12,10
CC1CCN(c2ccc(-c3cccc(NC(=O)C(F)(F)F)c3)nn2)CC1,-14,1,/,1,39,8
SMILES,M18AAP inhibitor,ALR H2O2 inh,UCH37 DUB inh,HDAC3 inh,FAS-TE inh,Rtt109 Vps75
O=C(O)c1ccc(NC(=S)Nc2ccccc2)cc1,-1,99*,2,2,-16,0
CCOc1ccc(C(=O)NNC2CC(=O)N(Cc3ccc(Cl)cc3)C2=O)cc1OC (centres undefined),-1,97*,0,-8,5,-7
Cc1occc1-c1nnc(SCC(=O)c2ccc3c(c2)OCCO3)n1CC1CCCO1 (centres undefined),0,23,3,8,0,1
Cc1[nH]c2ccccc2c1CCNC(=O)CCC(=O)c1ccccc1,2,95*,4,-5,-5,2
O=C(Oc1ccc(-c2nnco2)cc1)c1ccco1,/,-3,5,63*,2,-3
O=C(CCC(=O)c1cccs1)Nc1ccc(N2CCCCC2)cc1,6,90*,0,3,0,-4
COc1ccc(C=NNC(=O)c2ccccc2[N+](=O)[O-])cc1COc1c(F)c(F)c(F)c(F)c1F,/,/,2,/,/,/
CCCOc1ccc(-c2c(C(=O)NN=C(C)c3cccnc3)nnn2-c2nonc2N)cc1,/,/,2,/,/,/
Nc1cc2sc(-c3ccc(C(=O)O)cc3)nc2cc1Cl,-6,-21,/,-67,0,-5
CC1(C)OC(=O)C(=CNCCc2ccc(O)cc2)C(=O)O1,-10,88*,1,-9,-4,0
Cc1ccc2nc(Cl)c(/C=C/C(=O)c3ccco3)cc2c1,2,97*,6,11,6,6
O=C(CSc1ccc(Br)cc1)NC1CCS(=O)(=O)C1 (centres undefined),/,/,3,2,-1,10
COc1ccc(C=NNc2nc(C)cc(=O)[nH]2)cc1OC,/,/,7,/,/,/
O=C1CSC(=S)N1N=Cc1ccc(O)c(O)c1O,/,/,15,/,/,/
CN(C(=O)CSc1nc2ccccc2s1)c1c(N)n(Cc2ccccc2)c(=O)[nH]c1=O,-7,99*,8,3,-1,26
COc1ccc2[nH]c(C)c(-c3csc(N)n3)c2c1,9,99*,-1,14,-2,-4
COc1cc(/C=C/C(=O)OCC(=O)NC(=O)NC(C)C)ccc1OCC#N,3,-2,-40,0,-13,-10
Cc1cc(C)nc(NN=Cc2ccccc2OCc2ccc(Br)cc2)n1,/,/,1,/,/,/
Cn1nnnc1Sc1ncnc2scc(-c3ccccc3)c12,1,11,5,-3,-1,1
CC(=C/c1ccccc1)/C=N/n1c(-c2ccco2)n[nH]c1=S,13,97*,/,8,-4,-3
CCOc1cccc(NC(=O)CSc2sc3c(O)cc(=O)[nH]c3c2C#N)c1,12,99*,8,3,-2,6
Cc1cc2c(c(=O)o1)C(CCC1CCCCC1)C(C#N)=C(N)O2 (centres undefined),-1,97*,-1,6,6,/
CCOC(=O)c1c(NC(N)=O)sc(C)c1C,3,18,5,4,-2,-20
COc1ccc(-c2csc(N(CCCN(C)C)C(=O)c3ccc(F)cc3)n2)cc1,-1,87*,1,1,1,10
COCCN=c1scc(-c2cc(OC)c(OC)c(OC)c2)n1N=Cc1c(C)[nH]c2ccccc12,/,/,3,/,/,/
CNC(=O)c1c(NC(=O)c2ccc(N3C(=O)CCC3=O)cc2)sc2c1CCCC2,4,97*,2,3,6,-10
Cc1cccc(Nc2c(-c3ccc(O)cc3)nc3ncccn23)c1,25,23,/,5,-1,/
NS(=O)(=O)c1ccc(NC(=S)NC(=O)C2CCCCC2)cc1,9,5,-1,2,0,1
Cc1ccc(C=NNC(=O)c2cncc(Br)c2)o1,/,/,9,/,/,/
Cc1cc(NC(=O)CSc2nc3ccccc3s2)no1,-6,-9,-3,6,-2,3
